Experimental data: ChEMBL document CHEMBL3351600, “Sulfur, selenium and tellurium pseudopeptides: synthesis and biological evaluation” (Bioorg Med Chem, 2014)

How the values were obtained:
SNB-75 = test: Growth inhibition of human SNB75 cells after 48 hrs; assay type: functional; details: SNB-75, 48 h
How it was run: (§1)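 Run by the NCI 58-cell-line screen under its standard cytotoxicity protocol. Compounds were first tested at a single dose, then at five doses. Cells were exposed to compound for 48 h.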

HOP-62 = test: Growth inhibition of human HOP62 cells after 48 hrs; assay type: functional; details: HOP-62, 48 h
How it was run: (§2)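 NCI-60 human tumour cell line panel screen run at the US National Cancer Institute under its standard cytotoxicity protocol. It covers leukaemia, NSCLC, colon, CNS, melanoma, ovarian, renal, prostate and breast lines. An initial single-dose test was followed by five-dose testing with 48 h compound exposure.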

SK-MEL-5 = test: Growth inhibition of human SK-MEL-5 cells after 48 hrs; assay type: functional; details: SK-MEL-5, 48 h; how it was run: as §1
[1] = Growth inhibition of human RXF393 cells after 48 hrs; assay type: functional; details: RXF 393, 48 h; how it was run: as §2
[2] = Growth inhibition of human OVCAR4 cells after 48 hrs; assay type: functional; details: OVCAR-4, 48 h; how it was run: as §2
[3] = Growth inhibition of human COLO205 cells after 48 hrs; assay type: functional; details: COLO 205, 48 h; how it was run: as §2
HL-60(TB) = test: Growth inhibition of human HL-60(TB) cells after 48 hrs; assay type: functional; details: HL-60, 48 h; how it was run: as §2
[4] = Growth inhibition of human UACC62 cells after 48 hrs; assay type: functional; details: UACC-62, 48 h; how it was run: as §1
[5] = Octanol-water partition coefficient, log P of the compound by HPLC analysis; assay type: physicochemical
How it was run: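 Lipophilicity was measured by reversed-phase HPLC on a Nucleosil C18 column with isocratic water/methanol (3:1) at 0.5 ml/min and UV detection at 230 and 245 nm. Dead time was set with thiourea (t0 0.728 min). Retention factor was k = (tR − t0)/t0, and log P came from a calibration against at least six reference compounds.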

[6] = Growth inhibition of human HCC2998 cells after 48 hrs; assay type: functional; details: HCC 2998, 48 h; how it was run: as §2
[7] = Growth inhibition of human OVCAR8 cells after 48 hrs; assay type: functional; details: OVCAR-8, 48 h; how it was run: as §2
Malme-3M = test: Growth inhibition of human MALME-3M cells after 48 hrs; assay type: functional; how it was run: as §2
CAKI-1 = test: Growth inhibition of human CAKI-1 cells after 48 hrs; assay type: functional; details: CAKI-1, 48 h; how it was run: as §2
SK-MEL-28 = test: Growth inhibition of human SK-MEL-28 cells after 48 hrs; assay type: functional; details: SK-MEL-28, 48 h; how it was run: as §2
NCI-H322M = test: Growth inhibition of human NCI-H322M cells after 48 hrs; assay type: functional; how it was run: as §2
Staphylococcus aureus = test: Antimicrobial activity against Staphylococcus aureus assessed as inhibition at 20 ug/6 mm disk after 1 to 2 days by agar diffusion assay; assay type: functional
How it was run: (§3)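 Standard agar diffusion: 6-mm paper disks loaded with 20 µg of compound were placed on inoculated plates. Inhibition-zone diameter (mm) was read after 1 and 2 days of growth.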

A549 = test: Growth inhibition of human A549/ATCC cells after 48 hrs; assay type: functional; details: A549, 48 h; how it was run: as §2
786-0 = test: Growth inhibition of human 786-0 cells after 48 hrs; assay type: functional; details: 786-0, 48 h; how it was run: as §2
NCI-H23 = test: Growth inhibition of human NCI-H23 cells after 48 hrs; assay type: functional; details: NCI-H23, 48 h, read-out: pLC50 (the source's name) (converted); how it was run: as §2
[8] = Growth inhibition of human Hs 578T cells after 48 hrs; assay type: functional; how it was run: as §2
SW-620 = test: Growth inhibition of human SW620 cells after 48 hrs; assay type: functional; details: SW-620, 48 h; how it was run: as §1
SNB-19 = test: Growth inhibition of human SNB19 cells after 48 hrs; assay type: functional; details: SNB-19, 48 h, read-out: pLC50 (the source's name) (converted); how it was run: as §1
Escherichia coli = test: Antimicrobial activity against Escherichia coli tolC assessed as inhibition at 20 ug/6 mm disk after 1 to 2 days by agar diffusion assay; assay type: functional; how it was run: as §3
[9] = Growth inhibition of human RPMI8226 cells after 48 hrs; assay type: functional; details: RPMI-8226, 48 h; how it was run: as §2
[10] = Growth inhibition of human UO31 cells after 48 hrs; assay type: functional; details: UO-31, 48 h; how it was run: as §1
Saccharomyces cerevisiae = test: Antimicrobial activity against Saccharomyces cerevisiae assessed as inhibition at 20 ug/6 mm disk after 1 to 2 days by agar diffusion assay; assay type: functional; how it was run: as §3
SK-OV-3 = test: Growth inhibition of human SKOV3 cells after 48 hrs; assay type: functional; details: SK-OV-3, 48 h; how it was run: as §1
DU-145 = test: Growth inhibition of human DU145 cells after 48 hrs; assay type: functional; details: DU-145, 48 h; how it was run: as §2
NCI-H226 = test: Growth inhibition of human NCI-H226 cells after 48 hrs; assay type: functional; details: NCI-H226, 48 h; how it was run: as §2
SF-268 = test: Growth inhibition of human SF268 cells after 48 hrs; assay type: functional; details: SF-268, 48 h; how it was run: as §2
NCI-H460 = test: Growth inhibition of human NCI-H460 cells after 48 hrs; assay type: functional; details: NCI-H460, 48 h, read-out: pLC50 (the source's name) (converted); how it was run: as §2
[11] = Growth inhibition of human HCT116 cells after 48 hrs; assay type: functional; details: HCT-116, 48 h; how it was run: as §2
[12] = read-out: pLC50 (the source's name) (converted)

Work on COc1ccc(N(CC(=O)NCCC[Te]c2ccccc2)C(=O)CCSC2=C(C)C(=O)c3ccccc3C2=O)cc1 yielded a GI50 (SNB-75) of 1820 nM, a CC50 (SNB-75; [12]) of 45.7 µM and a TGI (SNB-75; read-out: pTGI (converted)) of 6.92 µM. It also gave a GI50 (HOP-62) of 339 nM, a CC50 (HOP-62; [12]) of 3.8 µM and a TGI (HOP-62; read-out: pTGI (converted)) of 1000 nM. For the same molecule, the GI50 (SK-MEL-5) was 1620 nM, the CC50 (SK-MEL-5; [12]) was 5.75 µM and the TGI (SK-MEL-5; read-out: pTGI (converted)) was 3.09 µM. For the same molecule, the GI50 [1] was 1860 nM, the LC50 [1] was 7.94 µM and the TGI ([1]; read-out: pTGI (converted)) was 3.8 µM. The GI50 [2] was 2630 nM, the LC50 [2] was 31.6 µM and the TGI ([2]; read-out: pTGI (converted)) was 10.2 µM. The GI50 [3] was 1860 nM, the CC50 [3, 12] was 6.61 µM and the TGI ([3]; read-out: pTGI (converted)) was 3.47 µM. It also gave a GI50 (HL-60(TB)) of 2880 nM, a CC50 (HL-60(TB); [12]) greater than 100 µM and a TGI (HL-60(TB); read-out: pTGI (converted)) of 6.76 µM. For the same molecule, the GI50 [4] was 1910 nM, the CC50 [4, 12] was 19.1 µM and the TGI ([4]; read-out: pTGI (converted)) was 4.9 µM. For the same molecule, the logP [5] was 1.97, the GI50 [6] was 1230 nM and the CC50 [6, 12] was 9.33 µM. It also gave a TGI ([6]; read-out: pTGI (converted)) of 3.39 µM, a GI50 [7] of 589 nM and an LC50 [7] of 30.9 µM. It also gave a TGI ([7]; read-out: pTGI (converted)) of 3.8 µM, a GI50 (Malme-3M) of 2240 nM and a CC50 (Malme-3M; [12]) of 8.32 µM. The TGI (Malme-3M; read-out: pTGI (converted)) was 4.37 µM, the GI50 (CAKI-1) was 3.09 µM and the LC50 (CAKI-1) was 21.4 µM. The TGI (CAKI-1; read-out: pTGI (converted)) was 6.17 µM, the GI50 (SK-MEL-28) was 2090 nM and the CC50 (SK-MEL-28; [12]) was 12 µM. It also gave a TGI (SK-MEL-28; read-out: pTGI (converted)) of 4.68 µM, a GI50 (NCI-H322M) of 2090 nM and a CC50 (NCI-H322M; [12]) of 60.3 µM. The TGI (NCI-H322M; read-out: pTGI (converted)) was 6.03 µM, the “diameter of the inhibition zone (DIZ)” value (Staphylococcus aureus) was 11 mm and the GI50 (A549) was 257 nM. The CC50 (A549; [12]) was 3.47 µM, the TGI (A549; read-out: pTGI (converted)) was 724 nM and the GI50 (786-0) was 2090 nM. For the same molecule, the LC50 (786-0) was 8.91 µM, the TGI (786-0; read-out: pTGI (converted)) was 4.37 µM and the CC50 (NCI-H23) was 20.4 µM. It also gave a GI50 [8] of 1780 nM, an LC50 [8] greater than 100 µM and a GI50 (SW-620) of 1950 nM. The CC50 (SW-620; [12]) was 45.7 µM, the TGI (SW-620; read-out: pTGI (converted)) was 5.62 µM and the CC50 (SNB-19) was 56.2 µM. For the same molecule, the “diameter of the inhibition zone (DIZ)” value (Escherichia coli) was 12 mm, the GI50 [9] was 550 nM and the CC50 [9, 12] was greater than 100 µM. For the same molecule, the TGI ([9]; read-out: pTGI (converted)) was 3.09 µM, the GI50 [10] was 1660 nM and the LC50 [10] was 8.71 µM. For the same molecule, the TGI ([10]; read-out: pTGI (converted)) was 2190 nM, the “diameter of the inhibition zone (DIZ)” value (Saccharomyces cerevisiae) was 0 mm and the GI50 (SK-OV-3) was 1860 nM. The CC50 (SK-OV-3; [12]) was 8.71 µM, the TGI (SK-OV-3; read-out: pTGI (converted)) was 3.98 µM and the GI50 (DU-145) was 955 nM. The LC50 (DU-145) was 4.9 µM, the TGI (DU-145; read-out: pTGI (converted)) was 2190 nM and the GI50 (NCI-H226) was 1620 nM. It also gave a TGI (NCI-H226; read-out: pTGI (converted)) of 3.63 µM, a GI50 (SF-268) of 468 nM and a CC50 (SF-268; [12]) of 5.5 µM. It also gave a TGI (SF-268; read-out: pTGI (converted)) of 1860 nM, a CC50 (NCI-H460) of 4.68 µM and a GI50 [11] of 339 nM. For the same molecule, the CC50 [11, 12] was 5.5 µM and the TGI ([11]; read-out: pTGI (converted)) was 1290 nM.
